Assay results published in ChEMBL document CHEMBL1687913, “Structure-activity relationship, conformational and biological studies of temporin L analogues” (J Med Chem, 2011).
≈ marks a conversion by molar mass, not a printed value. Where a SMILES comes first, the peptide text is derived from it.

Assays:
[1] = Toxicity in human erythrocytes assessed as hemolysis at 3 uM after 40 mins; format: cell-based, Erythrocyte; conditions: read-out: Activity
Summary of the method: (§1)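 Human red blood cells suspended in 0.9% (w/v) NaCl and incubated 40 min at 37 °C with gentle mixing with serial 2-fold peptide dilutions (peptide predissolved in 20% ethanol). Spun 5 min at 900g; supernatant read at 415 nm. Cells lysed in distilled water set the 100% lysis reference.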

Acinetobacter junii = assay: Antibacterial activity against […] Acinetobacter junii RT-4 after 18 to 20 hrs by microbroth dilution method; format: functional
Summary of the method: (§2)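 CLSI microbroth dilution, adapted. Mid-log bacteria, 2 × 10^6 CFU/mL in Mueller-Hinton broth, mixed 1:1 with MH broth holding peptide in serial 2-fold dilutions in 20% ethanol (0.75-48 μM). Incubated 18-20 h at 37 °C; growth read as A600. MIC is the lowest concentration giving 100% growth inhibition.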

Pseudomonas aeruginosa [2] = assay: Antibacterial activity against Pseudomonas aeruginosa ATCC 27853 after 18 to 20 hrs by microbroth dilution method; format: functional; summary of the method: as §2
Saccharomyces cerevisiae = assay: Antifungal activity against Saccharomyces cerevisiae after 18 to 20 hrs by microbroth dilution method; format: functional
Summary of the method: (§3)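 Yeasts tested by adapted CLSI microbroth dilution in Winge medium. Peptide given in serial 2-fold dilutions (0.75-48 μM, made in 20% ethanol). Incubation 18-20 h at 30 °C, read at A600. MIC taken as the concentration giving complete (100%) growth inhibition.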

Staphylococcus capitis = assay: Antibacterial activity against Staphylococcus capitis after 18 to 20 hrs by microbroth dilution method; format: functional; summary of the method: as §2
[3] = Toxicity in human erythrocytes assessed as hemolysis at 1.5 uM after 40 mins; format: cell-based, Erythrocyte; conditions: read-out: Activity; summary of the method: as §1
Staphylococcus aureus [4] = assay: Antibacterial activity against Staphylococcus aureus ATCC 25923 after 18 to 20 hrs by microbroth dilution method; format: functional; summary of the method: as §2
Staphylococcus aureus [5] = assay: Antibacterial activity against Staphylococcus aureus Cowan I after 18 to 20 hrs by microbroth dilution method; format: functional; summary of the method: as §2
Streptococcus pyogenes = assay: Antibacterial activity against Streptococcus pyogenes ATCC 21547 after 18 to 20 hrs by microbroth dilution method; format: functional; summary of the method: as §2
Pseudomonas aeruginosa [6] = assay: Antibacterial activity against Pseudomonas aeruginosa ATCC 15692 after 18 to 20 hrs by microbroth dilution method; format: functional; summary of the method: as §2
[7] = Toxicity in human erythrocytes assessed as hemolysis at 6 uM after 40 mins; format: cell-based, Erythrocyte; conditions: read-out: Activity; summary of the method: as §1
Priestia megaterium = assay: Antibacterial activity against Bacillus megaterium Bm11 after 18 to 20 hrs by microbroth dilution method; format: functional; summary of the method: as §2
Enterococcus faecalis = assay: Antibacterial activity against Enterococcus faecalis ATCC 29212 after 18 to 20 hrs by microbroth dilution method; format: functional; summary of the method: as §2
[8] = system: Yersinia pseudotuberculosis; assay: Antibacterial activity against Yersinia pseudotuberculosis YPIII after 18 to 20 hrs by microbroth dilution method; format: functional
Summary of the method: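 Broth microdilution adapted from CLSI. Mid-log bacteria at 2 × 10^6 CFU/mL in Mueller-Hinton broth were mixed 1:1 with MH broth containing peptide in serial 2-fold dilutions (peptide in 20% ethanol), 0.75-48 μM. Plates were incubated 18-20 h at 37 °C and growth was read as A600. MIC is the concentration giving 100% growth inhibition.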

Candida albicans = assay: Antifungal activity against Candida albicans ATCC 10231 after 18 to 20 hrs by microbroth dilution method; format: functional; summary of the method: as §3
[9] = Toxicity in human erythrocytes assessed as hemolysis at 12 uM after 40 mins; format: cell-based, Erythrocyte; conditions: read-out: Activity; summary of the method: as §1
[10] = system: Schizosaccharomyces pombe; assay: Antifungal activity against Schizosaccharomyces pombe after 18 to 20 hrs by microbroth dilution method; format: functional; summary of the method: as §3
Pseudomonas syringae = assay: Antibacterial activity against Pseudomonas syringae pv tobaci after 18 to 20 hrs by microbroth dilution method; format: functional; summary of the method: as §2
Acinetobacter baumannii = assay: Antibacterial activity against Acinetobacter baumannii ATCC 19606 after 18 to 20 hrs by microbroth dilution method; format: functional; summary of the method: as §2
[11] = Toxicity in human erythrocytes assessed as hemolysis at 24 uM after 40 mins; format: cell-based, Erythrocyte; conditions: read-out: Activity; summary of the method: as §1
[12] = system: Staphylococcus epidermidis; assay: Antibacterial activity against Staphylococcus epidermidis ATCC 12228 after 18 to 20 hrs by microbroth dilution method; format: functional; summary of the method: as §2
Escherichia coli [13] = assay: Antibacterial activity against Escherichia coli D21 after 18 to 20 hrs by microbroth dilution method; format: functional; summary of the method: as §2
Escherichia coli [14] = assay: Antibacterial activity against Escherichia coli ATCC 25922 after 18 to 20 hrs by microbroth dilution method; format: functional; summary of the method: as §2

| SMILES | hemolysis at 40 min, 3 µM [1] [%] | MIC (Acinetobacter junii) [µM] | MIC (Pseudomonas aeruginosa [2]) [µM] | MIC (Saccharomyces cerevisiae) [µM] | MIC (Staphylococcus capitis) [µM] | hemolysis at 40 min, 1.5 µM [3] [%] | MIC (Staphylococcus aureus [4]) [µM] | MIC (Staphylococcus aureus [5]) [µM] | MIC (Streptococcus pyogenes) [µM] | MIC (Pseudomonas aeruginosa [6]) [µM] | hemolysis at 40 min, 6 µM [7] [%] | MIC (Priestia megaterium) [µM] | MIC (Enterococcus faecalis) [µM] | MIC [8] [µM] | MIC (Candida albicans) [µM] | hemolysis at 40 min, 12 µM [9] [%] | MIC [10] [µM] | MIC (Pseudomonas syringae) [µM] | MIC (Acinetobacter baumannii) [µM] | hemolysis at 40 min, 24 µM [11] [%] | further results |
| --- | --- | --- | --- | --- | --- | --- | --- | --- | --- | --- | --- | --- | --- | --- | --- | --- | --- | --- | --- | --- | --- |
| CC[C@H](C)[C@H](NC(=O)[C@H](CCCNC(=N)N)NC(=O)CNC(=O)[C@H](CC(C)C)NC(=O)[C@H](Cc1ccccc1)NC(=O)[C@H](CCCNC(=N)N)NC(=O)[C@H](CO)NC(=O)[C@H](Cc1ccccc1)NC(=O)[C@H](Cc1c[nH]c2ccccc12)NC(=O)[C@H](CCC(N)=O)NC(=O)[C@@H](NC(=O)[C@@H](N)Cc1ccccc1)C(C)C)C(=O)N[C@@H](CC(C)C)C(N)=O (H-FVQWFSRFLGRIL-NH2) | 9 | 6 (≈ 10 µg/mL) | 48 (≈ 80.1 µg/mL) | 12 (≈ 20 µg/mL) | 6 (≈ 10 µg/mL) | 4 | 6 (≈ 10 µg/mL) | 6 (≈ 10 µg/mL) | 6 (≈ 10 µg/mL) | 24 (≈ 40 µg/mL) | 29 | 6 (≈ 10 µg/mL) | 12 (≈ 20 µg/mL) | 6 (≈ 10 µg/mL) | 12 (≈ 20 µg/mL) | 90 | 6 (≈ 10 µg/mL) | 12 (≈ 20 µg/mL) | 6 (≈ 10 µg/mL) | 98 | MIC [12]: 6 µM (≈ 10 µg/mL); MIC (Escherichia coli [13]): 48 µM (≈ 80.1 µg/mL); MIC (Escherichia coli [14]): 12 µM (≈ 20 µg/mL) |
| CC[C@H](C)[C@H](NC(=O)[C@H](CCCNC(=N)N)NC(=O)CNC(=O)[C@H](CC(C)C)NC(=O)[C@H](Cc1ccccc1)NC(=O)[C@H](CCCCN)NC(=O)[C@H](CO)NC(=O)[C@H](Cc1ccccc1)NC(=O)[C@H](Cc1c[nH]c2ccccc12)NC(=O)[C@H](CCCNC(=N)N)NC(=O)[C@@H](NC(=O)[C@@H](N)Cc1ccccc1)C(C)C)C(=O)N[C@@H](CC(C)C)C(N)=O (H-FVRWFSKFLGRIL-NH2) | 20 | 3 (≈ 5 µg/mL) | 24 (≈ 40 µg/mL) | 24 (≈ 40 µg/mL) | 3 (≈ 5 µg/mL) | 7 | 6 (≈ 10 µg/mL) | 6 (≈ 10 µg/mL) | 3 (≈ 5 µg/mL) | 12 (≈ 20 µg/mL) | 52 | 3 (≈ 5 µg/mL) | 12 (≈ 20 µg/mL) | 3 (≈ 5 µg/mL) | 12 (≈ 20 µg/mL) | 100 | 12 (≈ 20 µg/mL) | 6 (≈ 10 µg/mL) | 6 (≈ 10 µg/mL) | 100 | MIC [12]: 3 µM (≈ 5 µg/mL); MIC (Escherichia coli [13]): 12 µM (≈ 20 µg/mL); MIC (Escherichia coli [14]): 24 µM (≈ 40 µg/mL) |
| CC[C@H](C)[C@H](NC(=O)[C@H](CCCNC(=N)N)NC(=O)CNC(=O)[C@H](CC(C)C)NC(=O)[C@H](Cc1ccccc1)NC(=O)[C@H](CCCNC(=N)N)NC(=O)[C@H](CO)NC(=O)[C@H](Cc1ccccc1)NC(=O)[C@H](Cc1c[nH]c2ccccc12)NC(=O)[C@H](CCCNC(=N)N)NC(=O)[C@@H](NC(=O)[C@@H](N)Cc1ccccc1)C(C)C)C(=O)N[C@@H](CC(C)C)C(N)=O (H-FVRWFSRFLGRIL-NH2) | 14 | 12 (≈ 20.4 µg/mL) | 24 (≈ 40.7 µg/mL) | 24 (≈ 40.7 µg/mL) | 6 (≈ 10.2 µg/mL) | 6 | 6 (≈ 10.2 µg/mL) | 6 (≈ 10.2 µg/mL) | 3 (≈ 5.09 µg/mL) | 24 (≈ 40.7 µg/mL) | 43 | 3 (≈ 5.09 µg/mL) | 24 (≈ 40.7 µg/mL) | 6 (≈ 10.2 µg/mL) | 24 (≈ 40.7 µg/mL) | 92 | 12 (≈ 20.4 µg/mL) | 6 (≈ 10.2 µg/mL) | 6 (≈ 10.2 µg/mL) | 100 | MIC [12]: 6 µM (≈ 10.2 µg/mL); MIC (Escherichia coli [13]): 24 µM (≈ 40.7 µg/mL); MIC (Escherichia coli [14]): 48 µM (≈ 81.4 µg/mL) |
| CC(C)C[C@H](NC(=O)[C@H](CC(C)C)NC(=O)[C@H](CCCNC(=N)N)NC(=O)CNC(=O)[C@H](CC(C)C)NC(=O)[C@H](CC(C)C)NC(=O)[C@H](CCCCN)NC(=O)[C@H](CO)NC(=O)[C@H](CC(C)C)NC(=O)[C@H](Cc1c[nH]c2ccccc12)NC(=O)[C@H](CCC(N)=O)NC(=O)[C@H](CC(C)C)NC(=O)[C@@H](N)CC(C)C)C(N)=O (H-LLQWLSKLLGRLL-NH2) | 9 | 24 (≈ 37.2 µg/mL) | 24 (≈ 37.2 µg/mL) | 3 (≈ 4.66 µg/mL) | 1.5 (≈ 2.33 µg/mL) | 4 | 3 (≈ 4.66 µg/mL) | 1.5 (≈ 2.33 µg/mL) | 6 (≈ 9.31 µg/mL) | 12 (≈ 18.6 µg/mL) | 25 | 1.5 (≈ 2.33 µg/mL) | 3 (≈ 4.66 µg/mL) | 3 (≈ 4.66 µg/mL) | 6 (≈ 9.31 µg/mL) | 73 | 3 (≈ 4.66 µg/mL) | 6 (≈ 9.31 µg/mL) | 12 (≈ 18.6 µg/mL) | 100 | MIC [12]: 1.5 µM (≈ 2.33 µg/mL); MIC (Escherichia coli [13]): 12 µM (≈ 18.6 µg/mL); MIC (Escherichia coli [14]): 6 µM (≈ 9.31 µg/mL) |
